Assay outcomes: PubChem, Johns Hopkins Ion Channel Center
KCNK9 inh: inhibitors of human KCNK9 two-pore domain potassium channel; B-score at 10 µM; hit rate 1.2% among 310,000; Q9NPC2; AID 488922; HEK293 KCNK9, FluxOR thallium flux fluorescence; stronger effect = lower value;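 active = ratio B-score over 3 SD below the library mean, with starting fluorescence within 5 SD of its mean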;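 note: negative B-score means less thallium flux so channel inhibition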
KCNK3 block: human KCNK3 channel inhibition, primary screen; O14649; CHO-KCNK3 thallium flux, FluxOR fluorescence; stronger effect = lower value; B-score at 10 µM; hit rate 0.84% among 340,000;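 active = B-score under library mean minus 4 SD, starting fluorescence ratio at most library mean plus 5 SD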;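 note: more negative B-score means stronger inhibition of thallium flux through KCNK3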
KCNQ1 pot: human KCNQ1 channel potentiation or activation; P51787; CHO-K1 KCNQ1, thallium flux FluxOR fluorescence; stronger effect = higher value; B-score at 10 µM; hit rate 0.35% among 310,000; AID 2648;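 active = fluorescence ratio B-score, a plate-corrected score, at least three library SD, with initial intensity B-score within 5 SD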
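Schedule – 37 °C overnight plating, 90-min dark dye load, 20-min compound pretreatment · System – stable KCNQ1 CHO-K1 line · Probe or stimulus – thallium- and potassium-containing depolarizing buffer · Measured by – kinetic FluxOR fluorescence, 10 s baseline plus 110 s post-stimulus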
Kir21 inh: inhibitors of mouse Kir2.1 inward-rectifier potassium channel | P35561 | AID 1672 | hit rate 0.85% among 310,000 | B-score at 10 µM | HEK293-Kir2.1, FluxOR thallium flux fluorescence; stronger effect = lower value;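 active = fluorescence ratio B-score at or below minus 3 SD of library scores, with starting-brightness B-score within 2 SD, cut at about -4.2 in these data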;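 note: channel flux triggered by added potassium and thallium sulfate stimulus; B-score of peak minus minimum fluorescence over baseline after thallium stimulus; more negative B-score means stronger Kir2.1 block with less thallium influx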
Target sequence (P35561 whole entry, looked up): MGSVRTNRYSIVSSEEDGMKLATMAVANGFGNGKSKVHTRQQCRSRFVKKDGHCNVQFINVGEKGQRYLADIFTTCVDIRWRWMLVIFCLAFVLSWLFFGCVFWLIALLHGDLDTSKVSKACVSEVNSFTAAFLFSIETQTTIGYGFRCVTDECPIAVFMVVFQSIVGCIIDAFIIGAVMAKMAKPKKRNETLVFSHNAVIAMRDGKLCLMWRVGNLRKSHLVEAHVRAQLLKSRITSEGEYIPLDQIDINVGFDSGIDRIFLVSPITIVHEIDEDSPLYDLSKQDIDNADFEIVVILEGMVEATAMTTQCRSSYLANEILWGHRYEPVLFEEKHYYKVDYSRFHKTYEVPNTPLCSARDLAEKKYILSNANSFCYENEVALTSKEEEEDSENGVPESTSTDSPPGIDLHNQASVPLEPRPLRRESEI
KCNQ1 block: human KCNQ1 channel inhibition. P51787. CHO-K1 KCNQ1, FluxOR thallium flux fluorescence; stronger effect = higher value. B-score at 10 µM. hit rate 1.3% among 310,000. AID 2642;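 active = compounds whose thallium flux B-score, printed positive for inhibition, exceeds three library SD while starting fluorescence stays within three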;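 note: channel opened by potassium depolarization with thallium stimulus after 20 min compound exposure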
hERG rescue: shields human hERG channel from block by proarrhythmic agents; hit rate 0.51% among 310,000; activation (rescue from dofetilide block), less the hit threshold, % at 10 µM; CHO-hERG, FluxOR thallium flux, dofetilide IC70 present; AID 1511;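 active = activation above the mean of controls blocked by dofetilide plus 5 SD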;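 note: thallium influx through hERG after potassium depolarization seen as dye fluorescence rise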
KCNK9 block conf: confirmation of human KCNK9 potassium channel inhibitors | AID 492992 | inhibition, % at 10 µM | shares compounds with KCNK9 inh | HEK293 KCNK9 cells, FluxOR thallium flux fluorescence | hit rate 43% among 4,900;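 active = thallium signal inhibited by more than 5 SD of the compound-free buffer control wells, on both duplicate plates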;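 note: 0% = assay buffer control wells without compound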
Kir21 sel: mouse Kir2.1 off-target activity of KCNK9 modulators. inhibition, % at 10 µM. shares compounds with KCNK9 inh. hit rate 4% among 4,900. AID 492993. Kir2.1 cells, FluxOR thallium flux fluorescence;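 active = thallium signal drop more than 5 SD beyond the mean of the no-compound control wells, seen in both duplicate plates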;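 note: signal is fluorescence rise after thallium addition divided by baseline fluorescence; plate controls were assay buffer only for no effect and full block by chlorpromazine control for full effect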
KCNK9 uninduced: second counter-screen for KCNK9 modulators: effect in non-induced cells; shares compounds with KCNK9 inh; non-induced KCNK9-HEK293, FluxOR thallium flux; inhibition, % at 10 µM; hit rate 40% among 4,900; AID 492997;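 active = thallium signal drop beyond 5 SD of the untreated control mean, on both duplicate plates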;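 note: plate controls were buffer only IC0 wells for no effect and SID17386958 at its maximal inhibitory level for full effect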
The depositor's hits bear a star; i = inactive; · = no result shown. Only some compounds are listed: those with a hit (about 3.7% of all), similar ones and a draw of the others.

SMILES	KCNK9 inh	KCNK3 block	KCNQ1 pot	Kir21 inh	KCNQ1 block	hERG rescue	KCNK9 block conf	Kir21 sel	KCNK9 uninduced
O=C(COC(=O)Cc1ccc(Cl)cc1)NC1CCCC1	·	i	·	·	·	·	·	·	·
COc1ccccc1C(=O)/C=C/c1ccc(N2CCCCC2)c([N+](=O)[O-])c1	-9.96*	i	i	0.03	i	-3.7	50.0%*	i	31.0%*
CCCCC(=NCCc1c(C)[nH]c2ccccc12)C1=C(O)CC(c2ccccc2)CC1=O (stereo not given)	i	i	i	0.08	i	-9.9	i	i	i
CN(CC(=O)Nc1ccc(C#N)cc1)Cc1ccc(Cl)cc1	i	i	i	1.43	i	-7.4	·	·	·
CN=C(Nc1ccc(C(=O)OC)s1)c1ccccc1	i	i	i	0.06	i	-0.7	·	·	·
CCOc1ccc(N(C)S(=O)(=O)c2cc(-c3cc(C)no3)ccc2C(C)C)cc1	-9.53*	i	i	1.2	i	-19.3	51.5%*	i	42.0%*
Cc1cc(/C=C2\C(=N)N3N=C(S(C)(=O)=O)SC3=NC2=O)c(C)n1Cc1ccccc1	i	i	i	0.2	i	-4.7	i	i	i
CN1C(=O)C(CC#N)(C2(CC#N)C(=O)N(C)c3ccccc32)c2ccccc21 (stereo not given)	·	i	·	·	·	·	·	·	·
COc1ccc(NC(=O)CN(C)CCOc2ccc(Cl)cc2)cc1OC	i	i	i	-1.27	i	-3.9	·	·	·
COc1ccc(O)c(/C=N/Nc2nc(Nc3ccccc3)nc(-n3nc(C)cc3C)n2)c1	-12.4*	i	i	-0.76	10*	-15.1	46.5%*	i	i
Cc1ccc(C(=O)Nc2ccc(Cc3ccncc3)cc2)cc1[N+](=O)[O-]	i	i	i	-1.76	i	-8.0	i	i	i
Cc1ccc2nc(NNC(=O)c3ccc(S(=O)(=O)N4CCc5ccccc5C4)cc3)sc2c1	i	i	i	1.01	7*	-3.6	i	i	i
CCOC(=O)c1c(C)c(C(=O)N2CCc3ccccc3C2)c(C)n1CC	i	i	i	1.35	i	-13.3	i	i	i
O=c1[nH]c(=O)c2[nH]c(=O)n(-c3ccccc3)c2[nH]1	·	i	·	·	·	·	·	·	·
C/C(CC(=O)Nc1ccc(Cl)c(C(F)(F)F)c1)=N\NC(N)=S	i	i	i	0.58	7*	-14.8	i	i	i
CCOC(=O)Cc1csc(N/N=C\c2ccccc2OC)n1	i	i	i	0.44	i	-4.1	·	·	·
O=C1C=C(/C=C/C2C=CC=CC2)C[C@@H](c2ccc(Cl)cc2)C1 (stereo not given in full)	·	i	·	·	·	·	·	·	·
CC(C)NC(=O)c1c(CSc2ccc(Cl)cc2)noc1C(=O)NCc1ccccc1	i	i	i	-0.23	i	-14.0	i	i	i
O=C(Nc1cccc(S(=O)(=O)N2CCCCCC2)c1)C1CCN(C(=O)c2ccc(Cl)cc2)CC1	i	i	i	1.1	i	-9.8	i	i	i
CC(C)CCNC(=O)COc1ccc(N(C)S(=O)(=O)c2ccc(F)cc2)cc1	i	i	i	-2.12	i	-20.8	·	·	·
CCOc1ccccc1N/C=C(\C#N)c1nc2ccccc2n1C	-10.9*	i	i	0.55	i	-5.1	i	i	i
COc1cc(N2CCCC2)c(OC)cc1/C=C(/C#N)c1ccc(F)cc1	-11.7*	i	i	1.49	7*	-14.6	50.0%*	i	66.0%*
CCN(CC)c1ccc(/C=c2\sc3nnc(-c4ccccc4Cl)n3c2=O)cc1	-11.2*	i	i	0.17	7*	9.3*	43.5%*	i	i
O=C(Nc1ccc(NC(=O)C2CC2)cn1)c1ccccc1	i	i	i	-1.32	i	-5.8	·	·	·
Cc1ccc(C)c2nc3sc(C(=O)N4CCOCC4)c(N)c3cc12	i	i	i	-1.73	i	-16.4	·	·	·
SMILES	KCNK9 inh	KCNK3 block	KCNQ1 pot	Kir21 inh	KCNQ1 block	hERG rescue	KCNK9 block conf	Kir21 sel	KCNK9 uninduced
CCOc1cc(/C=N/NC(=O)C2CCCC2)ccc1OC(C)C	i	i	i	-1.52	i	-8.3	·	·	·
Cc1cc2nc(-c3ccc4c(c3)CCC4)ccn2n1	i	i	i	0.33	i	-17.5	i	i	i
CCN(CC(=O)NC(C)(C)C)C(=O)CN1c2cccc3cccc(c23)S1(=O)=O	i	i	i	0	i	-1.6	·	·	·
COc1ccc(OC)c(C(=O)c2coc3ccc(O)c(CN(C)C)c23)c1	i	i	i	0.1	i	-1.1	·	·	·
Cc1ccc(SCc2cc(=O)[nH]c(Nc3nc(C)c4ccccc4n3)n2)cc1	i	i	i	-0.67	i	-5.8	i	i	i
Cn1c(CNC(=O)CCNC(=O)c2cccc(F)c2)cc(=O)n(C)c1=O	i	i	i	-0.47	i	-9.8	·	·	·
COc1ccc(CNc2nc3ccccc3n2Cc2ccc(C)cc2)cc1OC	-8.48*	i	i	-2.96	i	-15.1	28.0%*	i	i
Cc1ccc(S(=O)(=O)N2CCOCC2)cc1NC(=O)COC(=O)C1(C)CC1(Cl)Cl (stereo not given)	·	i	·	·	·	·	·	·	·
CCN(CC(=O)Nc1cc(Cl)ccc1C)C(=O)C1COc2ccccc2O1 (stereo not given)	·	i	·	·	·	·	·	·	·
COc1ccc(/C=N/NC(=O)c2nc(-c3ccccc3)cc(-c3ccccc3)n2)cc1O	-10.9*	i	i	2.19	i	-12.4	68.0%*	i	i
O=C(NCc1ccccc1)c1onc(CSc2ccccc2)c1C(=O)NCc1ccccc1	i	i	i	0.15	i	-8.3	i	i	i
CCOc1ccc(/C=C2\SC(=S)N(NS(=O)(=O)c3ccc(C)cc3)C2=O)cc1OC	i	i	i	0.72	i	-18.1	i	i	i
CCCCN(Cc1ccccc1)S(=O)(=O)c1cc(Br)cc2c1N(C(C)=O)C(C)C2 (stereo not given)	-15.5*	i	i	-0.08	i	-16.4	i	i	54.0%*
